Experimental data reported in ChEMBL document CHEMBL1154107, “Inhibitors of VIM-2 by screening pharmacologically active and click-chemistry compound libraries” (Bioorg Med Chem, 2009).
In brackets after ≈: the same amount, converted by molar mass. Activity calls are given as the source filed them. The rule behind the calls is not given here.

How the values were obtained:
Escherichia coli [1] = assay: Antibacterial activity against imipenem-non resistant Escherichia coli BL21(DE3) after 18 hrs by twofold serial broth dilution method; type: functional
Summary of the method: (§1)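 Two-fold serial broth dilution MIC per CLSI, 10-point dilutions in Iso-Sensitest broth, 2 mL tubes. BL21 grown 5 h at 37°C in LB (kanamycin 30 μg/mL for pET-9a VIM-2 transformants). Inoculum 5 × 10^5 CFU/mL; shaken ≥18 h at 37°C aerobically.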

[2] = Inhibition of VIM2 using nitrocefin as substrate after 15 mins by microtiter plate assay
[3] = Inhibition of IMP1 using nitrocefin as substrate after 15 mins by microtiter plate assay
[4] = Inhibition of VIM2 using CCF2 as substrate after 15 mins by FRET assay
[5] = Inhibition of VIM2 using nitrocefin as substrate by rapid dilution method
[6] = Inhibition of VIM2 using nitrocefin as substrate at 56 uM after 15 mins by microtiter plate assay
[7] = Inhibition of VIM2 using CCF2 as substrate at 44 uM after 15 mins by FRET assay
Summary of the method: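 VIM-2 (0.1 nM final) in 50 mM HEPES, 50 μM ZnSO4, 0.05% Brij 35, pH 7.1, preincubated 15 min at RT with compound; CCF2-FA added to 10 μM, 25 min at RT, stopped with EDTA. Ratiometric fluorescence read at excitation 409 nm, emission 460/535 nm. Triplicate ten-point 1:3 dilutions; IC50 from four-parameter fit of ratio data.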

[8] = Inhibition of IMP1 using nitrocefin as substrate at 56 uM after 15 mins by microtiter plate assay
[9] = Inhibition of TEM-1 using nitrocefin as substrate after 15 mins by microtiter plate assay
[10] = Inhibition of TEM-1 using nitrocefin as substrate at 25 uM after 15 mins by microtiter plate assay
[11] = Inhibition of Enterobacter cloacae AmpC using nitrocefin as substrate after 15 mins by microtiter plate assay
Enterobacter cloacae = assay: Inhibition of Enterobacter cloacae AmpC using nitrocefin as substrate at 25 uM after 15 mins by microtiter plate assay
Escherichia coli [12] = assay: Antibacterial activity against imipenem-resistant Escherichia coli BL21(DE3) expressing VIM2 gene after 18 hrs by twofold serial broth dilution method; type: functional; summary of the method: as §1
[13] = test system: Escherichia coli BL21(DE3); assay: Inhibition of VIM2 in imipenem-resistant Escherichia coli BL21(DE3) assessed as potentiation of imipenem-induced bactericidal activity at 50 uM after 18 hrs by twofold serial broth dilution method
[14] = Inhibition of IMP1 in Escherichia coli
[15] = test system: Escherichia coli BL21(DE3); assay: (§2) Inhibition of VIM2 in imipenem-resistant Escherichia coli BL21(DE3) assessed as potentiation of imipenem-induced bactericidal activity at […] after 18 hrs by checkerboard microdilution method
Escherichia coli [16] = assay: Bactericidal activity against imipenem-resistant Escherichia coli BL21(DE3) expressing VIM2 gene at […] after 24 hrs by broth microdilution method; type: functional
Escherichia coli [17] = assay: Bactericidal activity against imipenem-non resistant Escherichia coli BL21(DE3) at […] after 24 hrs by broth microdilution method; type: functional
Escherichia coli [18] = assay: Bacteriostatic activity against imipenem-resistant Escherichia coli BL21(DE3) expressing VIM2 gene at […] after 24 hrs by broth microdilution method; type: functional
Escherichia coli [19] = assay: Bacteriostatic activity against imipenem-non resistant Escherichia coli BL21(DE3) at […] after 24 hrs by broth microdilution method; type: functional
[20] = test system: Escherichia coli BL21(DE3); assay: as §2; remark: listed apart in the source
[21] = test system: Escherichia coli BL21(DE3); assay: Inhibition of VIM2 in imipenem-resistant Escherichia coli BL21(DE3) assessed as potentiation of imipenem-induced bactericidal activity at 4.2 ug/mL after 18 hrs by checkerboard microdilution method
Summary of the method: (§3)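 Checkerboard in 96-well plates, 0.2 mL. […] BL21/VIM-2 pre-grown 5 h at 37°C with kanamycin; inoculum 1 × 10^6 CFU/mL. Shaken ≥18 h at 37°C. MIC read per CLSI; synergy by ΣFIC; QC strain ATCC 35218.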

[22] = Inhibition of VIM2 using CCF2 as substrate at 36 uM after 15 mins by FRET assay
Summary of the method: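 FRET endpoint assay in 50 mM HEPES, 50 μM ZnSO4, 0.05% Brij 35, pH 7.1. VIM-2 (0.1 nM final) preincubated 15 min at RT with compound. CCF2-FA added to 10 μM final, 25 min at RT, stopped with EDTA. Excitation 409 nm, emissions 460 and 535 nm, read as ratio. Triplicate dilution series starting at 56 μM nominal.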

[23] = Inhibition of VIM2 using nitrocefin as substrate at 15 uM after 15 mins by microtiter plate assay
[24] = Inhibition of IMP1 using nitrocefin as substrate at 140 uM after 15 mins by microtiter plate assay
Escherichia coli [25] = assay: Selectivity ratio of MIC for imipenem-resistant Escherichia coli BL21(DE3) expressing VIM2 gene to MIC for imipenem-non resistant Escherichia coli BL21(DE3); type: functional
Escherichia coli [26] = assay: Bactericidal activity against imipenem-resistant Escherichia coli BL21(DE3) expressing VIM2 gene at […] up to 6 hrs by broth microdilution method; type: functional
Escherichia coli [27] = assay: Bactericidal activity against imipenem-non resistant Escherichia coli BL21(DE3) at […] up to 6 hrs by broth microdilution method; type: functional
Escherichia coli [28] = assay: Bactericidal activity against imipenem-resistant Escherichia coli BL21(DE3) expressing VIM2 gene at […] after 6 hrs by broth microdilution method; type: functional
Escherichia coli [29] = assay: Bactericidal activity against imipenem-non resistant Escherichia coli BL21(DE3) at […] after 6 hrs by broth microdilution method; type: functional
[30] = test system: Escherichia coli BL21(DE3); assay: Inhibition of VIM2 in imipenem-resistant Escherichia coli BL21(DE3) assessed as potentiation of imipenem-induced bactericidal activity at 8.9 ug/mL after 18 hrs by checkerboard microdilution method; summary of the method: as §3
[31] = test system: Escherichia coli BL21(DE3); assay: Inhibition of VIM2 in imipenem-resistant Escherichia coli BL21(DE3) assessed as potentiation of imipenem-induced bactericidal activity at 4.5 ug/mL after 18 hrs by checkerboard microdilution method; summary of the method: as §3

Compound `C[C@@H](O)[C@H]1C(=O)N2C(C(=O)O)=C(SCCNC=N)C[C@H]12` [IMIPENEM ANHYDROUS] has an MIC (Escherichia coli [1]) of 0.2 µg/mL (≈ 0.668 µM).

With `C#CCCOCc1nn[nH]c1CNS(=O)(=O)c1ccc(I)cc1` the IC50 [2] was 3.3 µM, the IC50 [3] was > 56 µM and the IC50 [4] was 1.3 µM. The Ki [5] was 0.41 µM, the inhibition [6] was 79% and the inhibition [7] was 76%. For the same compound, the inhibition [8] was 0%, the IC50 [9] was > 25 µM and the inhibition [10] was 0%. For the same compound, the IC50 [11] was > 25 µM, the inhibition (Enterobacter cloacae) was 0% and the MIC (Escherichia coli [1]) was > 60 µg/mL. For the same compound, the MIC (Escherichia coli [12]) was > 60 µg/mL and the Activity [13] was “inactive”.

Compound `O=C(O)CC(Cc1ccccc1Cl)C(=O)O` (stereo not given) has an IC50 [2] of 33 µM, an IC50 [3] of 1.6 µM and a Ki [3] of 1.6 µM. For the same compound, the IC50 [4] was 50 µM and the Ki [14] was 3.3 µM.

In the case of `O=S(=O)(NCc1[nH]nnc1CN1CCN(c2ccc(Cl)c(Cl)c2)CC1)c1ccc(I)cc1`, the IC50 [2] is reported as > 56 µM and the inhibition [6] is reported as 5%.

With `O=C1c2c(O)ccc(O)c2C(=O)c2c(NCCNCCO)ccc(NCCNCCO)c21` the Activity [13] was “Active”, the Activity [15] was “Active” and the Activity (Escherichia coli [16]) was “inactive”. For the same compound, the Activity (Escherichia coli [17]) was “inactive”, the Activity (Escherichia coli [18]) was “inactive” and the Activity (Escherichia coli [19]) was “inactive”. The Activity [20] was “Active” and the Activity [21] was “Active”.

In the case of `CC1(C)OCC(COCc2nn[nH]c2CNS(=O)(=O)c2ccc(I)cc2)O1` (stereo not given), the IC50 [2] is reported as > 56 µM and the inhibition [6] is reported as 31%.

With `COCc1nn[nH]c1CNS(=O)(=O)c1ccc(I)cc1` the IC50 [2] was 7.3 µM, the IC50 [3] was > 56 µM and the IC50 [4] was 4.1 µM. The Ki [5] was 1.41 µM, the inhibition [6] was 74% and the inhibition [7] was 90%. For the same compound, the inhibition [8] was 0%, the IC50 [9] was > 25 µM and the inhibition [10] was 0%. For the same compound, the IC50 [11] was > 25 µM, the inhibition (Enterobacter cloacae) was 0% and the MIC (Escherichia coli [1]) was > 60 µg/mL. For the same compound, the MIC (Escherichia coli [12]) was > 60 µg/mL and the Activity [13] was “inactive”.

For `Cn1cc(Cc2nn[nH]c2CNS(=O)(=O)c2ccc(I)cc2)c2ccccc21`, the IC50 [2] was > 56 µM and the inhibition [6] was 11%.

With `Cc1ccc(Cl)cc1N1CCN(Cc2nn[nH]c2CNS(=O)(=O)c2ccc(I)cc2)CC1` the IC50 [2] was > 56 µM and the inhibition [6] was 0%.

For 4-CHLOROMERCURIBENZOIC ACID, the IC50 [9] was > 25 µM and the IC50 [11] was > 25 µM.

Compound 4-[sequence] ACID has an inhibition [22] of 83%, an inhibition [23] of 80% and an inhibition [24] of 0%. It also gave an inhibition [10] of 0%, an inhibition (Enterobacter cloacae) of 0% and an MIC (Escherichia coli [1]) of 17.9 µg/mL. For the same compound, the MIC (Escherichia coli [12]) was 17.9 µg/mL, the Ratio (Escherichia coli [25]) was 9 and the Activity [13] was “Active”. The Activity [15] was “Active”, the Activity (Escherichia coli [26]) was “Active” and the Activity (Escherichia coli [27]) was “Active”. The Activity (Escherichia coli [28]) was “inactive”, the Activity (Escherichia coli [29]) was “inactive” and the Activity (Escherichia coli [18]) was “inactive”. The Activity (Escherichia coli [19]) was “inactive”, the Activity [30] was “Active” and the Activity [31] was “Active”.
